According to ChEMBL document CHEMBL1268908, “Design, synthesis, radiolabeling, and in vivo evaluation of carbon-11 labeled N-[2-[4-(3-cyanopyridin-2-yl)piperazin-1-yl]ethyl]-3-methoxybenzamide, a potential positron emission tomography tracer for the dopamine D(4) receptors” (J Med Chem, 2010):

Experiments:
Type in all cases: ADME, organism-based, Macaca mulatta
Hippocampus [1] = assay: Biodistribution in rhesus monkey hippocampus at 150.3 MBq, iv after 0.75 mins; settings: in vivo, 45 s
Summary of the method: (§1)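 Single male rhesus monkey anesthetized with ketamine 10 mg/kg im, head fixed. Attenuation correction by 20 min 68Ge-68Ga transmission scan. [11C]-tracer in saline (pH 7.4) given iv, specific radioactivity 2.9 TBq/μmol at injection. Dynamic 3D PET emission scan over 90 min in frames of 0.5 to 5 min. MRI T1 images used to define VOIs. Uptake expressed as […].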

Striatum [2] = assay: Biodistribution in rhesus monkey striatum at 150.3 MBq, iv after 1.25 mins; settings: in vivo, 75 s
[3] = Biodistribution in rhesus monkey cingulate cortex at 150.3 MBq, iv after 2.25 mins; settings: in vivo, 135 s
Summary of the method: (§2)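 Male rhesus monkey under ketamine (10 mg/kg im) with head fixation. After a 20 min 68Ge-68Ga transmission scan, the [11C]-labelled tracer in saline (pH 7.4) was injected iv, at 2.9 TBq/μmol specific radioactivity at injection. A dynamic 3D PET scan followed over 90 min (6×0.5, 7×1, 20×2, 8×5 min frames). Regions were defined on T1-weighted 1.5 T MRI, and uptake is given as %ID/mL.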

[4] = Biodistribution in rhesus monkey cingulate cortex at 150.3 MBq, iv after 7.5 mins; settings: in vivo, 0.125 h; summary of the method: as §1
[5] = Biodistribution in rhesus monkey cerebellum at 150.3 MBq, iv after 11 mins; settings: in vivo; summary of the method: as §2
[6] = Biodistribution in rhesus monkey entorhinal cortex at 150.3 MBq, iv after 15 mins; settings: in vivo, 0.25 h; summary of the method: as §1
Striatum [7] = assay: Biodistribution in rhesus monkey striatum at 150.3 MBq, iv after 15 mins; settings: in vivo, 0.25 h
[8] = Biodistribution in rhesus monkey cerebellum at 150.3 MBq, iv after 21 mins; settings: in vivo, 0.35 h; summary of the method: as §2
[9] = Biodistribution in rhesus monkey entorhinal cortex at 150.3 MBq, iv after 23 mins; settings: in vivo; summary of the method: as §1
Striatum [10] = assay: Biodistribution in rhesus monkey striatum at 150.3 MBq, iv after 23 mins; settings: in vivo
[11] = Biodistribution in rhesus monkey cingulate cortex at 150.3 MBq, iv after 29 mins; settings: in vivo; summary of the method: as §2
[12] = Biodistribution in rhesus monkey occipital lobe at 150.3 MBq, iv after 31 mins; settings: in vivo
Summary of the method: (§3)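 Male rhesus monkey under ketamine 10 mg/kg im, head fixed; 20 min 68Ge-68Ga transmission scan, then 90 min dynamic 3D PET (6×0.5, 7×1, 20×2, 8×5 min frames) after iv [11C]-labelled tracer in saline, specific radioactivity about 2.9 TBq/μmol at injection. Regions defined on T1-weighted MRI; uptake expressed as % injected dose per mL.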

[13] = Biodistribution in rhesus monkey retina at 150.3 MBq, iv after 33 mins; settings: in vivo, 0.55 h
[14] = Biodistribution in rhesus monkey cerebellum at 150.3 MBq, iv after 37 mins; settings: in vivo; summary of the method: as §2
[15] = Biodistribution in rhesus monkey cingulate cortex at 150.3 MBq, iv after 39 mins; settings: in vivo, 0.65 h; summary of the method: as §2
Hippocampus [16] = assay: Biodistribution in rhesus monkey hippocampus at 150.3 MBq, iv after 41 mins; settings: in vivo; summary of the method: as §3
Striatum [17] = assay: Biodistribution in rhesus monkey striatum at 150.3 MBq, iv after 41 mins; settings: in vivo
[18] = Biodistribution in rhesus monkey occipital lobe at 150.3 MBq, iv after 41 mins; settings: in vivo
Summary of the method: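 A male rhesus monkey was anaesthetised with ketamine 10 mg/kg im and placed in a head fixation device. A 20 min 68Ge-68Ga transmission scan was run for attenuation correction. Radiotracer in saline (pH 7.4) was given iv, about 52 pmol (18 ng), at 2.9 TBq/μmol at injection. A dynamic 3D PET scan followed for 90 min. Regional VOIs were defined on a T1-weighted MRI, with uptake expressed as %ID/mL.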

[19] = Biodistribution in rhesus monkey retina at 150.3 MBq, iv after 41 mins; settings: in vivo
Hippocampus [20] = assay: Biodistribution in rhesus monkey hippocampus at 150.3 MBq, iv after 43 mins; settings: in vivo; summary of the method: as §3
[21] = Biodistribution in rhesus monkey cerebellum at 150.3 MBq, iv after 57.5 mins; settings: in vivo; summary of the method: as §2
[22] = Biodistribution in rhesus monkey occipital lobe at 150.3 MBq, iv after 87.5 mins; settings: in vivo
[23] = Biodistribution in rhesus monkey cerebellum at 150.3 MBq, iv after 2.75 mins; settings: in vivo, 165 s; summary of the method: as §2
[24] = Biodistribution in rhesus monkey entorhinal cortex at 150.3 MBq, iv after 52.5 mins; settings: in vivo, 0.875 h; summary of the method: as §1
Striatum [25] = assay: Biodistribution in rhesus monkey striatum at 150.3 MBq, iv after 52.5 mins; settings: in vivo, 0.875 h
[26] = Biodistribution in rhesus monkey cingulate cortex at 150.3 MBq, iv after 72.5 mins; settings: in vivo; summary of the method: as §1

[11CH3]Oc1cccc(C(=O)NCCN2CCN(c3ncccc3C#N)CC2)c1
Drug uptake (Hippocampus [1]): 57.7053 kBq/ml
Drug uptake (Striatum [2]): 60.2 kBq/ml
Drug uptake [3]: 50.61 kBq/ml
Drug uptake [4]: 32.75 kBq/ml
Drug uptake [5]: 24.15 kBq/ml
Drug uptake [6]: 22.26 kBq/ml
Drug uptake (Striatum [7]): 21.63 kBq/ml
Drug uptake [8]: 16.76 kBq/ml
Drug uptake [9]: 16.74 kBq/ml
Drug uptake (Striatum [10]): 18.52 kBq/ml
Drug uptake [11]: 15.04 kBq/ml
Drug uptake [12]: 12.89 kBq/ml
Drug uptake [13]: 57.47 kBq/ml
Drug uptake [14]: 11.56 kBq/ml
Drug uptake [15]: 11.74 kBq/ml
Drug uptake (Hippocampus [16]): 11.5929 kBq/ml
Drug uptake (Striatum [17]): 11.2 kBq/ml
Drug uptake [18]: 9.836 kBq/ml
Drug uptake [19]: 57.19 kBq/ml
Drug uptake (Hippocampus [20]): 10.83 kBq/ml
Drug uptake [21]: 9.179 kBq/ml
Drug uptake [22]: 7.721 kBq/ml
Drug uptake [23]: 41.81 kBq/ml
Drug uptake [24]: 9.01 kBq/ml
Drug uptake (Striatum [25]): 10.06 kBq/ml
Drug uptake [26]: 9.513 kBq/ml
